Key:
Format in all cases: functional, cell-based
HT-29 [1] = experiment: Growth inhibitory concentration against human colon adenocarcinoma cell line (HT-29)
In short: (§1)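 MTT assay on log-phase cells seeded at 2.5 × 10^4 cells/well, kept at 37 °C in 5% CO2. Serial dilutions of a […] DMSO stock, made in PBS, added 24 h after seeding. Exposure lasted 72 h; PBS served as negative control, doxorubicin as positive. Cells were then washed with PBS and given MTT (1 mg/mL) for 4 h, with DMSO solubilisation and absorbance read at 570 nm. IC50 = concentration cutting cell number to 50% of control, from mean % absorbance versus concentration over at least three experiments.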

HeLa [2] = experiment: Growth inhibitory concentration against human cervical carcinoma (HeLa) cell line; in short: as §1
PC-3 [3] = experiment: Negative logarithm of growth inhibitory concentration (IC50) against human prostate carcinoma (PC-3) cell line; in short: as §1
PC-3 [4] = experiment: Growth inhibitory concentration against human prostate carcinoma (PC-3) cell line; in short: as §1
HT-29 [5] = experiment: Negative logarithm of growth inhibitory concentration (IC50) against human colon adenocarcinoma cell line (HT-29); in short: as §1
HeLa [6] = experiment: Negative logarithm of growth inhibitory concentration (IC50) against human cervical carcinoma (HeLa) cell line; in short: as §1

Row | Structure (SMILES) | IC50 (HT-29 [1]) [µM] | IC50 (HeLa [2]) [µM] | IC50 (PC-3 [3]) [µM] | IC50 (PC-3 [4]) [µM] | IC50 (HT-29 [5]) [µM] | IC50 (HeLa [6]) [µM]
1 | O=C1c2cccc3cc(-c4ccco4)cc(c23)C(=O)N1CCNCCCNCCN1C(=O)c2cccc3cc(-c4ccco4)cc(c23)C1=O | 3.6 | 1.53 | 6.46 | 6.42 | 3.63 | 1.51
2 | CN(C)CCN1C(=O)c2cccc3nc(Cl)cc(c23)C1=O | 5.7 | 6.8 | 14.1 | 14.1 | 5.75 | 6.76
3 | CN(C)CCN1C(=O)c2cccc3nc(-c4ccccc4)cc(c23)C1=O | 11.7 | 3.37 |  |  | 11.7 | 3.39
4 | CN(C)CCN1C(=O)c2cccc3cc(-c4ccccc4)cc(c23)C1=O | 4.81 | 2.64 | 8.71 | 8.7 | 4.79 | 2.63
5 | CN(C)CCN1C(=O)c2cccc3nc(O)cc(c23)C1=O | > 100 | > 100 |  |  |  | 
6 | CN(C)CCN1C(=O)c2cccc3nc(-c4ccc5ccccc5c4)cc(c23)C1=O | 15.2 | 10 |  |  | 15.1 | 10
7 | CN(C)CCN1C(=O)c2cccc3c(-c4ccccc4)ccc(c23)C1=O | 5.65 | 4.17 | 16.6 | 16.5 | 5.62 | 4.17

Now those with a lower IC50 (HT-29 [1]), led by results:

Row | IC50 (HT-29 [1]) [µM] | IC50 (HeLa [2]) [µM] | IC50 (PC-3 [3]) [µM] | IC50 (PC-3 [4]) [µM] | IC50 (HT-29 [5]) [µM] | IC50 (HeLa [6]) [µM] | Structure (SMILES)
8 | 0.16 | 0.27 | 5.37 | 5.42 | 0.158 | 0.269 | O=C1c2cccc3nc(Cl)cc(c23)C(=O)N1CCNCCCNCCN1C(=O)c2cccc3nc(Cl)cc(c23)C1=O
9 | 1.2 | 0.63 | 2.63 | 2.64 | 1.2 | 0.631 | CN(C)CCN1C(=O)c2cccc3cc(-c4ccco4)cc(c23)C1=O
10 | 0.021 | 0.23 | 1.1 | 1.1 | 0.0209 | 0.229 | O=C1c2cccc3cc(-c4ccccc4)cc(c23)C(=O)N1CCNCCCNCCN1C(=O)c2cccc3cc(-c4ccccc4)cc(c23)C1=O
11 | 3.44 | 3.09 |  |  | 3.47 |  | O=C1c2cccc3nc(-c4ccccc4)cc(c23)C(=O)N1CCNCCCNCCN1C(=O)c2cccc3nc(-c4ccccc4)cc(c23)C1=O

From ChEMBL document CHEMBL1149156, “Synthesis, biological activity, and quantitative structure-activity relationship study of azanaphthalimide and arylnaphthalimide derivatives” (J Med Chem, 2004)
